FXIIa inh: blocks human coagulation factor XIIa protease activity | 0.3% of 220,000 active | P00748 | purified FXIIa, Boc-QGR-AMC fluorogenic substrate, 2 h | inhibition, % at 5 µM; in the data active = inhibition above about 40%;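 note: 0% = enzyme with no compound and 100% = blank without enzyme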
Target sequence (P00748 20-372 limits assumed): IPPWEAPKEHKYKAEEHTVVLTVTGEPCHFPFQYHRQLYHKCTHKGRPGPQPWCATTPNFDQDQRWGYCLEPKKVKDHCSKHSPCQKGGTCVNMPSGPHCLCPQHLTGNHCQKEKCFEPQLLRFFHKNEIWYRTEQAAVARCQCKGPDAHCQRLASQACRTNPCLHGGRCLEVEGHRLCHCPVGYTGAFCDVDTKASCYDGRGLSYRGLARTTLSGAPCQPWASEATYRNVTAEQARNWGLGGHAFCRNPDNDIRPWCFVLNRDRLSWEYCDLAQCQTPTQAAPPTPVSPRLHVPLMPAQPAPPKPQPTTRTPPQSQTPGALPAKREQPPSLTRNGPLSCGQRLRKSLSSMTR
Target sequence (P00748 373-615 limits assumed): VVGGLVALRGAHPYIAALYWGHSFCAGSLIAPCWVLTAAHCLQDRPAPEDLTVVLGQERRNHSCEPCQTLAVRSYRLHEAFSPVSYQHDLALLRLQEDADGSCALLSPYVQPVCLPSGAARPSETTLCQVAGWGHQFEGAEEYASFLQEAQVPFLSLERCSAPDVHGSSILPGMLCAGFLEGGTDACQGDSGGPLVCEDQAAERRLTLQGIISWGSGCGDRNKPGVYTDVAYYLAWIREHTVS
FXIa inh: inhibitors of human coagulation factor XIa; P03951; 0.14% of 220,000 active; inhibition, % at 5 µM; purified FXIa, Boc-Glu-Ala-Arg-AMC fluorogenic substrate;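 active = inhibition of at least 40%; inactive = inhibition below 40%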;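 note: fluorescence of freed AMC excited at 355 nm; 0% = enzyme without compound and 100% = no enzyme blank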
KLK5 inh: inhibitors of human kallikrein 5. recombinant hK5, fluorogenic AMC substrate cleavage. 0.59% of 210,000 active. Q9Y337. inhibition, % at 5 µM;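 active = inhibition of 40% or more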;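 note: 0% = enzyme controls without compound and 100% = no-enzyme blanks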
thrombin 1536: blocks human thrombin protease activity. 0.26% of 220,000 active. inhibition, % at 5 µM. alpha-thrombin, Boc-VPR-AMC fluorogenic substrate cleavage;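 active = inhibition at or above 40%; inactive = inhibition below 40%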;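 note: 0% = enzyme with no compound and 100% = wells without enzyme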
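System: Human alpha-thrombin protein | Medium: pH 7.5 Tris (50 mM) with NaCl 150 mM, Tween 20 0.05% | Times: Enzyme reaction carried out at room temperature | Detection: AMC fluorescence, 355/460 nm | Evaluation: Percent inhibition scaled between no-compound controls and no-enzyme blanks | Benchmarks: Enzyme without compound as high, wells lacking enzyme as low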
EP2 mod: modulators of human EP2 prostaglandin E2 receptor; induction, % at 25 µM; EP2-expressing cells, cAMP HTRF FRET, PGE2 co-stimulation; 0.83% of 260,000 active; AID 940; P43116;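 active = compounds whose cAMP rise, as percent of the full-agonist control response, exceeds 60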;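 note: rat C6 glioma line stably carrying human EP2 under a CMV promoter; the protocol text gives 20 µM as final concentration; 100% = response of wells given 1 µM PGE2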
EP2 antag: EP2 receptor (human) inhibition; C6 glioma cells expressing human EP2, cAMP TR-FRET; cells stimulated with saturating PGE2; 0.52% of 260,000 active; AID 1422; inhibition, % at 25 µM; P43116;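 active = percent inhibition above 40 after rounding to a whole number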;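 note: rat C6 glioma host cells with rolipram phosphodiesterase inhibitor present; the protocol text gives 20 µM as final concentration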
* = called active by the depositor; . = not tested or not shown; ! = not confirmed by another sample. Most compounds without a hit are left out; they make up all but 2.1% or so of the library.

SMILES | FXIIa inh | FXIa inh | KLK5 inh | thrombin 1536 | EP2 mod | EP2 antag
Cc1cc2cc(C(c3nnnn3C3CCCCC3)N3CCc4ccccc43)c(=O)[nH]c2cc1C (stereo unspecified) | . | . | . | . | 76* | 13
COc1ccc(C2(NC(=O)c3cnn4cccnc34)CCCCC2)cc1 | . | . | . | . | -46 | 1
COc1ccccc1NC(=O)CSc1nnc2c(n1)[nH]c1ccc(C)cc12 | . | . | . | . | -44 | 7
O=C(Cc1cc(=O)oc2cc(O)ccc12)NCC1CCC(C(=O)O)CC1 (stereo unspecified) | -57 | -30 | -62 | -24 | 64* | 12
CC(=O)n1nc(-c2ccc(C)cc2)nc1NCc1ccco1 | 10 | -1 | 6 | 69* | 11 | 8
Cc1ccc(S(=O)(=O)NCC2COc3ccccc3O2)cc1 (stereo unspecified) | 18 | 7 | 1 | 4 | -11 | 12
O=C(c1ccc(Cl)cc1)C1CCN(CC(=O)N2CCOCC2)CC1 | . | . | . | . | -4 | 9
CCC(=O)N(Cc1ccccc1)Cc1cc2cc(OC)c(OC)cc2[nH]c1=O | . | . | . | . | -23 | 9
CCOc1ccccc1NC(=O)CSc1nnc(-c2ccoc2C)n1-c1ccccc1 | . | . | . | . | 3 | 10
CCc1cc2cc3c(cc2nc1SCC(=O)Nc1cc(C)on1)OCO3 | 13 | 5 | -17 | 0 | 73*! | 17
Cc1ccc(-c2cc(C(F)F)n3ncc(C(=O)N4CCN(c5ccccn5)CC4)c3n2)cc1 | -4 | -11 | 14 | -5 | -21 | 11
Fc1ccccc1C1c2[nH]c3ccccc3c2CCN1Cc1ccoc1 (stereo unspecified) | 7 | -2 | -1 | -5 | 64* | 8
CCCCn1c(-c2nonc2N)nc2ccccc21 | 4 | -11 | -4 | -1 | 54 | 7
COc1ccccc1NC(=O)N(CCO)Cc1cc2cc3c(cc2[nH]c1=O)OCO3 | . | . | . | . | 1 | 11
CCc1cc2ccc(C)c(C)c2nc1SCC(=O)NCc1ccc2c(c1)OCO2 | . | . | . | . | 42 | 2
O=P(O)(O)COc1ccccc1P(=O)(c1ccccc1)c1ccccc1 | 11 | 2 | 2 | 3 | 5 | 15
Cn1c(=O)c2c(nc(N3CCNCC3)n2Cc2ccccc2)n(C)c1=O | . | . | . | . | -27 | 9
O=C1C=CC(=O)N1c1ccc(OC(F)F)cc1 | 0 | 5 | -5 | -6 | -62 | 109*
CCN1CCN(S(=O)(=O)c2ccc(S(=O)(=O)N3CCCCCC3)cc2)CC1 | . | . | . | . | -12 | 12
CN(C)c1ccc(/C=N/NC(=O)CCCCCNC(=O)c2ccccc2)cc1 | 21 | 7 | 80* | 15 | -25 | 11
CCCSc1nc2sc3c(c2c(=O)n1C)CCCC3 | . | . | . | . | 65* | 11
NC(=O)NC(=O)CSc1nc2sc(-c3ccccc3)cc2c(=O)n1-c1ccccc1 | 9 | -1 | 1 | 0 | 64* | 3
Cc1ccccc1NC(=O)Cn1c(O)c(N=NC(=O)c2ccccc2O)c2ccccc21 | 11 | 20 | 66* | 24 | 7 | 11
CS(=O)(=O)c1ccccc1C(=O)Nc1nc2ccccc2[nH]1 | 4 | 8 | 2 | -3 | -2 | 108*
CCC(=O)N1CCN(CCN=CC2=C(O)CC(C)(C)CC2=O)CC1 | -9 | 10 | 40* | 17 | 3 | 6
SMILES | FXIIa inh | FXIa inh | KLK5 inh | thrombin 1536 | EP2 mod | EP2 antag
CC(C)C(=O)N1CCN(c2ccc(NC(=O)COc3ccccc3[N+](=O)[O-])cc2)CC1 | . | -5 | -4 | -8 | -34 | 44*
CN(C(=O)c1cccc(C#N)c1)c1nnc(-c2cccnc2)s1 | . | . | . | . | 12 | 4
Cc1cccc(Nc2nc(N)c([N+](=O)[O-])c(N3CC(C)CC(C)C3)n2)c1 (stereo unspecified) | 5 | 3 | -10 | -7 | 63* | 5
COc1ccc(C2(C(=O)NCCc3nc(-c4ccncc4)n[nH]3)CC2)cc1 | . | . | . | . | -46 | 8
Cc1cc([N+](=O)[O-])ccc1NC(=O)c1ccco1 | 5 | -4 | -1 | 2 | 29 | 2
CC(CO)(CO)N=Cc1cc(I)cc(I)c1O | . | . | . | . | 39 | 44*
Cn1c2ccccc2c(=O)c2c(=O)n(Cc3ccco3)c(-c3ccc(C(C)(C)C)cc3)nc21 | 6 | 4 | 5 | 0 | 65* | 10
N#CCn1c(C2CCCCC2)nc2ccccc2c1=O | 7 | 2 | -9 | 0 | 17 | 4
COc1ccc(OC)c(NC(=O)c2cc3n(n2)C(C(F)(F)F)CC(c2ccc4c(c2)OCO4)N3)c1 (stereo unspecified) | . | . | . | . | . | 5
O=C(C[n+]1cc(-c2ccccc2)n2c1CCC2)Nc1nc(-c2ccccc2)cs1 | 41* | 30 | 42* | 18 | 9 | 3
CCOC(=O)N1CC=C2C(C#N)=C(N)C(C#N)(C#N)C(Cc3ccccc3)C2C1 (stereo unspecified) | . | . | . | . | 23 | 8
COc1ccc(NC(=O)C2CCCN2S(=O)(=O)c2ccc(C)cc2)cc1 (stereo unspecified) | 15 | 2 | -10 | -1 | -45 | 7
O=C(NCc1ccc(F)cc1)[C@@H]1C=CCN1C(=O)Nc1ccc(F)cc1 | . | . | . | . | -1 | .
Cc1ccc(C(=O)ONc2ccc(N=O)cc2)cc1 | 44* | 8 | -8 | 1 | -8 | 11
O=C(CCn1nnc2ccccc21)N1CCc2c(nc(N3CCCC3)[nH]c2=O)C1 | . | . | . | . | -25 | 8
C[C@H](CCC(=O)NN)[C@@H]1CC[C@@H]2[C@H]3CC[C@H]4C[C@@H](O)CC[C@]4(C)[C@@H]3CC[C@]21C | . | . | . | . | 21 | 49*
O=[N+]([O-])c1nn(-c2ccc(Cl)cc2)n(O)c1=NCc1cccnc1 | 4 | 4 | -4 | -10 | -20 | 2
Cc1ccc(S(=O)(=O)N=Nc2c(O)[nH]c3cc(O)c(C(=O)O)cc23)cc1 | . | . | . | . | 16 | 41*
CC(=O)COC(=O)c1cc(-c2ccccc2)nc2ccc(Br)cc12 | . | . | . | . | 68* | 25
COc1ccccc1-n1c(SCC(=O)N2CCCC2)nnc1-c1ccncc1 | . | . | . | . | -38 | 10
c1ccc(CCNc2nc(-c3ccncc3)nc3ccccc23)cc1 | 1 | 7 | 0 | -13 | -29 | 46*
Cc1cc2cc(CN(C(=S)NCCCN(C)C)C3CCCCC3)c(=O)[nH]c2cc1C | . | . | . | . | -83 | 12
COC(=O)c1[nH]c2ccc(F)cc2c1N | . | . | . | . | -32 | 11
CC(=O)C1=C(C)NC(SCSc2ccccc2)=C(C#N)C1c1cccnc1 (stereo unspecified) | -13 | -19 | 3 | -3 | 14 | 9
CC(C)Sc1nc(N2CCCC2)c2c(c1C#N)CC(C)(C)OC2 | 9 | 2 | 3 | 3 | 63* | 16
O=C(Nc1ccccc1Cl)C1(c2ccccc2)CC1(Cl)Cl (stereo unspecified) | 4 | 0 | -10 | 2 | 62* | 4

Assay outcomes from PubChem.
